Measured values taken from publication PMC4109024 (Nature communications, 2014).
Entries after “also recorded” stand apart in the source; their conditions may differ.

Legend:
[1] = system: CNGB3-MYC expressing HEK293T cells; test: Biotin-z13 localization / endosome-escaping activity; format: cell-based; settings: 37°C, 30 min, biotin-z13 in presence of HLAH-z13; Alexa 488-avidin
[2] = system: CNGB3-Myc transfected A431 cells; test: Cell viability assay, CNGB3-positive A431 cells; format: cell-based; settings: 37°C, 6 hours, ATP by CellTiter Glo; for Concentration above which cell viability was affected, CNGB3-positive A431: single peptide
Summary of the method: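 CNGB3–MYC-transfected A431 cells, with untransfected CNGB3-negative A431 as control, grown in DME/F12 with 10% FCS. Cells were exposed to single peptides or the two-peptide combination at a range of concentrations for 6 h at 37 °C. Peptide stocks were 100 μg/μl in DMSO, and a DMSO-only control was run at 0.01% final. Viability was read as ATP content by CellTiter Glo luminescence.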

[3] = system: CNGB3-MYC expressing HEK293T cells; test: TUNEL apoptosis assay, CNGB3-MYC HEK293T cells; format: cell-based
Summary of the method: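 HEK293T cells transfected with CNGB3–MYC were cultured for 20 h at 37 °C with one of these treatments: no peptide; targeting peptide, 100 μg/ml; pro-apoptotic peptide, 100 μg/ml; its conjugate, 100 μg/ml; endosome-escaping conjugate, 25 μg/ml; or conjugates at 100 plus 25 μg/ml. Stocks were 100 μg/μl in DMSO. Apoptosis was detected by immunoperoxidase TUNEL.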

[4] = system: human endometrial adenocarcinoma Ishikawa cells; test: Phage binding/internalization to Ishikawa cells; format: cell-based; settings: cloned phage, 37°C, 30 min; plaque forming assay; repeated three times
Summary of the method: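 Phage clones came from a T7 library of linear 9-mer peptides. Each selection round had two steps: 1 h in vivo subtraction in female mouse peritoneum, then 30 min internalization into Ishikawa monolayers at 37 °C. Clones from three such rounds were each added to Ishikawa monolayers, or A431 controls, for 30 min at 37 °C. Internalized phage was counted by plaque assay, and binding was expressed as plaques recovered relative to phage added.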

[5] = system: Ishikawa cell surface proteins; test: z13 affinity isolation of biotinylated Ishikawa cell surface proteins; format: binding, human; settings: biotinylated Ishikawa lysate; z13 peptide 1 mg/ml elution; avidin blot
Summary of the method: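 Ishikawa monolayers were surface-biotinylated with sulpho-NHS-LC-biotin (0.5 mg/ml in PBS, 30 min) and solubilized at 4 °C in TBS with 50 mM octyl-thio-glucoside and protease inhibitors. Lysate was precleared on agarose for 2 h at 4 °C, then bound to peptide-conjugated agarose. Elution used peptide at 1 mg/ml, with an irrelevant peptide as control. Eluates were analysed by SDS–PAGE, peroxidase-avidin blot and chemiluminescence.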

[6] = system: CNGB3-expressing A431 cells; test: Inhibition of KLAK-z13 plus HLA-z13 cytotoxicity by z13 / palmitoyl-z13; format: cell-based; settings: KLAK-z13 100 μg/ml + HLA-z13 25 μg/ml, 37 °C, 6 hours; average of triplicate; repeated three times

| Sequence | Effect on biotin-z13 localization (endosome-escaping activity) [1] | Cell viability, CNGB3-positive A431 [2] | Concentration above which cell viability was affected, CNGB3-positive A431 [2] [µg/mL] | Apoptosis of CNGB3-expressing HEK293T cells, HLAH-z13 25 μg/ml ([3]; 25 μg/ml, 37°C, 20 hours, TUNEL) | Apoptosis of CNGB3-MYC transfected HEK293T cells, dKLAK-z13 alone ([3]; culture medium of transfected cells, concentration not given) | Binding strength to Ishikawa cells among phage clones [4] | Protein bound to z13 beads and eluted by z13 peptide [5] | Blocking of cytotoxicity of KLAK-z13 plus HLA-z13 [6] |
| --- | --- | --- | --- | --- | --- | --- | --- | --- |
| HLAHLAHHLAHLAHHLAHVRRADNRPG [HLAH-z13] | diffuse cytoplasmic signals | cell viability was not affected except at high concentrations | > 50 | did not undergo apoptosis |  |  |  |  |
| KLAKLAKKLAKLAKKLAKVRRADNRPG [dKLAK-z13] |  | cell viability was not affected except at high concentrations | > 200 |  | apoptosis was not induced; also recorded: did not induce apoptosis |  |  |  |
| VRRADNRPG [z13] |  | cell viability was not affected |  |  |  | the strongest binder | single 68 kDa protein | blocked |
